Measurements as given in ChEMBL document CHEMBL1799933, “Discovery of a selective allosteric M1 receptor modulator with suitable development properties based on a quinolizidinone carboxylic acid scaffold” (J Med Chem, 2011).
Numbering of substitutions follows the chain as printed. The source made the active and inactive calls. The rule behind the calls is not given here.

Columns and labels:
[1] = Ratio of drug level in brain to plasma of Sprague-Dawley rat at 10 mg/kg, po; type: ADME, organism-based; design: dose 10 mg/kg, route oral; conditions: read-out: BPR
In short: (§1)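 Rats dosed orally at 10 mpk. Plasma, brain and CSF sampled at 2 h and concentrations determined by bioanalysis.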

[2] = target: T1, Muscarinic acetylcholine receptor M1 (Homo sapiens) (UniProt P11229); test: Positive allosteric modulation of human muscarinic M1 receptor expressed in CHONFAT cells assessed as potentiation of acetylcholine-induced calcium mobilization at 0.1 uM preincubated for 4 mins measured after 1 hr by FLIPR assay relative to control; type: functional, cell-based
T1 sequence (whole entry): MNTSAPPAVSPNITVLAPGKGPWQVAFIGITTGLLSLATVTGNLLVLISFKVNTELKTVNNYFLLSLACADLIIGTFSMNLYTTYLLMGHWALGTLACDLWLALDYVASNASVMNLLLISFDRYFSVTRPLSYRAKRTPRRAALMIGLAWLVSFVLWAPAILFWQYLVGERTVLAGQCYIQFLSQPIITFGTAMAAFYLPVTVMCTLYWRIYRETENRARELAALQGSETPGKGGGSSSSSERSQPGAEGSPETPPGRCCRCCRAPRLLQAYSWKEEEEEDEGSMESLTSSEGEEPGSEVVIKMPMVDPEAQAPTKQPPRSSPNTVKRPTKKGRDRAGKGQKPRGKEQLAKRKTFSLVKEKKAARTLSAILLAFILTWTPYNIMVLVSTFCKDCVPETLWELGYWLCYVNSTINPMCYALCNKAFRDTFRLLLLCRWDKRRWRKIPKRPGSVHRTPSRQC
In short: (§2)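 CHO-NFAT cells expressing human M1, 25,000 cells/well, grown overnight at 37 °C, 6% CO2. Washed in HBSS with 20 mM Hepes, 2.5 mM probenecid, 0.1% BSA, then loaded with 1 μM Fluo-4AM for 1 h at 37 °C. Compound preincubated 4 min (final DMSO 0.67%), then serially diluted ACh added for 4 min. Ca2+ flux read by FLIPR384; fold leftward shift of the ACh dose-response curve.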

[3] = target: T1, Muscarinic acetylcholine receptor M1 (Homo sapiens); test: Positive allosteric modulation of human muscarinic M1 receptor expressed in CHONFAT cells assessed as potentiation of acetylcholine-induced calcium mobilization at 1 uM preincubated for 4 mins measured after 1 hr by FLIPR assay relative to control; type: functional, cell-based; in short: as §2
[4] = target: T2, Muscarinic acetylcholine receptor M4 (Homo sapiens) (UniProt P08173); test: Agonist activity at human muscarinic M4 receptor expressed in CHONFAT cells assessed as increase in acetylcholine-induced calcium mobilization at 10 uM preincubated for 4 mins measured after 1 hr by FLIPR assay; type: functional, cell-based
T2 sequence (whole entry): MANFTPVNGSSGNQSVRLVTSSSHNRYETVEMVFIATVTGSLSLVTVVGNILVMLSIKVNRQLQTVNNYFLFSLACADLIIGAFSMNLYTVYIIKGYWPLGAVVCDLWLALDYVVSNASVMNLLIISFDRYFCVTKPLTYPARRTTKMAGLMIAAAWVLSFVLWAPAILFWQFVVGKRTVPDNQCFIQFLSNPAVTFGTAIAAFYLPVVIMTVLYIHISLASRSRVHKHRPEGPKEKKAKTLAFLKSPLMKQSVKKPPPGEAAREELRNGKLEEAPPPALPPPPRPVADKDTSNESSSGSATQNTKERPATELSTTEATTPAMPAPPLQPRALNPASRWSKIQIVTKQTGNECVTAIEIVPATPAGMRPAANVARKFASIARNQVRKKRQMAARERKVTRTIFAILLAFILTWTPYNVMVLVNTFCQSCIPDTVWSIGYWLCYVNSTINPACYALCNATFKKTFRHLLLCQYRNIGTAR
In short: (§3)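 CHO-NFAT cells expressing the named muscarinic receptor (human M1–M4; rhesus, dog or rat M1 in CHO-K1) were plated at 25,000 cells/well and grown overnight at 37 °C, 6% CO2. Cells were loaded with 1 μM Fluo-4AM for 1 h, washed, and preincubated 4 min with serially diluted compound (final DMSO 0.67%). They were then stimulated 4 min with an EC20 of ACh, and Ca2+ flux was read by FLIPR384.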

[5] = tested on: Mus musculus; test: Antiamnesic activity against scopolamine-induced dementia in B6SJL mouse assessed as increase in freezing behavior at 30 mg/kg, ip after 24 hrs; type: functional, organism-based; design: dose 30 mg/kg
In short: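 Male B6SJL mice, 10 weeks old and naive (n = 12–16/group), were given compound IP in 5% beta-cyclodextrin and/or scopolamine 0.3 mg/kg in 0.9% saline 30 min before training. Training was 2 tone (3 kHz, 85 dB, 30 s)–footshock (0.5 mA, 1 s) pairings 2 min apart. Freezing in the same chamber was video-scored 24 h later.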

[6] = target: T1, Muscarinic acetylcholine receptor M1 (Homo sapiens); test: Agonist activity at human muscarinic M1 receptor expressed in CHONFAT cells assessed as increase in calcium mobilization at 10 uM preincubated for 4 mins measured after 1 hr by FLIPR assay; type: functional, cell-based
[7] = Clearance in rat at 3 mg/kg, po and 1 mg/kg, iv; type: ADME, organism-based; conditions: in vivo
In short: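 Rats (n = 2) dosed orally at 3 mg/kg and IV at 1 mg/kg. Interanimal variability under 20% for all values.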

[8] = tested on: Cerebrospinal fluid; test: Drug level in Sprague-Dawley rat cerebrospinal fluid at 10 mg/kg, po; type: ADME, organism-based; design: dose 10 mg/kg, route oral; conditions: in vivo, read-out: Drug uptake; in short: as §1
[9] = target: T1, Muscarinic acetylcholine receptor M1 (Homo sapiens); test: Agonist activity at human muscarinic M1 receptor expressed in CHONFAT cells assessed as enhancement of acetylcholine-induced calcium mobilization preincubated for 4 mins measured after 1 hr by FLIPR assay; type: functional, cell-based; in short: as §3
[10] = Lipophilicity, log P of the compound; type: physicochemical; conditions: octanol/water
[11] = tested on: Brain; test: Drug level Sprague-Dawley rat brain at 10 mg/kg, po; type: ADME, organism-based; design: dose 10 mg/kg, route oral; conditions: in vivo, read-out: Drug uptake; in short: as §1
[12] = Plasma protein binding in human serum by equilibrium dialysis method; type: ADME, cell-free; conditions: read-out: PPB (converted)
In short: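 Protein binding measured by equilibrium dialysis against rat or human serum.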

[13] = target: T3, Muscarinic acetylcholine receptor M1 (Rattus norvegicus) (UniProt P08482); test: Agonist activity at rat muscarinic M1 receptor expressed in CHOK1 cells assessed as potentiation of acetylcholine-induced calcium mobilization preincubated for 4 mins measured after 1 hr by FLIPR assay; type: functional, cell-based; conditions: CHO-K1; in short: as §3
T3 sequence (whole entry): T1 sequence (whole entry) with A5V, T254S, P309S, R320K, A337G, I413V

[14] = Agonist activity at dog muscarinic M1 receptor expressed in CHOK1 cells assessed as potentiation of acetylcholine-induced calcium mobilization preincubated for 4 mins measured after 1 hr by FLIPR assay; type: functional, Canis lupus familiaris, CHO-K1; in short: as §3
[15] = Oral bioavailability in rhesus monkey; type: ADME, organism-based, Macaca mulatta; conditions: in vivo

## N#CC1(c2ccccn2)CCN(Cc2cc(C(=O)O)c(=O)n3ccccc23)CC1 [MSD-M1PAM]
[1]
  Kp: 0.23
[2]
  fold change (FC): 3
[3]
  fold change (FC): 146
[4]
  Activity: inactive
[5]
  Activity: Active
[6]
  Activity: Active
[7]
  clearance: 13.5 mL/min/kg
[8]
  concentration: 135 nM
[9]
  IP: 135 nM
[10]
  logP: 0.15
[11]
  concentration: 306 nM
[12]
  fraction unbound: 0.291
[13]
  IP: 89 nM
[14]
  IP: 100 nM
[15]
  bioavailability: 55%
